# In ChEMBL document CHEMBL4689842, “EUbOPEN Chemogenomics Library wave 1” (2021):
# Tested on: U2OS
# Test: Multiplex assay against U2OS
# Format: toxicity, cell-based
# Settings: human
# Summary of the method: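 Live cells carried four stains from seeding: Hoechst33342, BioTracker Green Microtubule Cytoskeleton Dye, MitoTracker Red and Annexin V Alexa Fluor 680. They were imaged on a CQ1 microscope at 37°C and 5% CO2 after compound addition. Using CellPathfinder machine-learning gating, cells were split into Hoechst high-intensity objects or normal cells, normal cells into healthy, pyknosed or fragmented nuclei, and pyknosed cells into mitotic or apoptotic; tubulin, mitochondrial-mass and membrane-permeability phenotypes are per cents of healthy-nucleus cells.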
# [1] = 12 h, 1 µM, compound concentration 1 uM, replicate 1
# [2] = 12 h, 1 µM, compound concentration 1 uM, replicate 2
# [3] = 12 h, 10 µM, compound concentration 10 uM, replicate 1
# [4] = 12 h, 10 µM, compound concentration 10 uM, replicate 2
# [5] = 24 h, 1 µM, compound concentration 1 uM, replicate 1
# [6] = 24 h, 1 µM, compound concentration 1 uM, replicate 2
# [7] = 24 h, 10 µM, compound concentration 10 uM, replicate 1
# [8] = 24 h, 10 µM, compound concentration 10 uM, replicate 2
# [9] = 48 h, 1 µM, compound concentration 1 uM, replicate 1
# [10] = 48 h, 1 µM, compound concentration 1 uM, replicate 2
# [11] = 48 h, 10 µM, compound concentration 10 uM, replicate 1
# [12] = 48 h, 10 µM, compound concentration 10 uM, replicate 2
structure (smiles),measurement,setting,value
CN(C)C(=O)/C(C#N)=C/c1ccc(-c2nc3cnc4[nH]ccc4c3n2C2CCCCC2)o1,Population Apoptotic (%),[1],60%
same,Population Fragmented Nuclei (%),[1],17%
same,Population Healthy Nuclei (%),[1],69%
same,Population Hoechst High Intensity Objects (%),[1],8%
same,Population Membrane Permeable-Phenotype (%),[1],5%
same,Population Mitochondria Different-Phenotype (%),[1],14%
same,Population Mitotic Cells (%),[1],40%
same,Population Normal (%),[1],91%
same,Population Pyknosed Nuclei (%),[1],13%
same,Population Tubulin-Different-Phenotype (%),[1],8%
same,Total Cell Count,[1],122
same,Population Apoptotic (%),[2],57%
same,Population Fragmented Nuclei (%),[2],4%
same,Population Healthy Nuclei (%),[2],87%
same,Population Hoechst High Intensity Objects (%),[2],2%
same,Population Membrane Permeable-Phenotype (%),[2],2%
same,Population Mitochondria Different-Phenotype (%),[2],6%
same,Population Mitotic Cells (%),[2],42%
same,Population Normal (%),[2],97%
same,Population Pyknosed Nuclei (%),[2],7%
same,Population Tubulin-Different-Phenotype (%),[2],24%
same,Total Cell Count,[2],75
same,Population Apoptotic (%),[3],19%
same,Population Fragmented Nuclei (%),[3],17%
same,Population Healthy Nuclei (%),[3],56%
same,Population Hoechst High Intensity Objects (%),[3],49%
same,Population Membrane Permeable-Phenotype (%),[3],12%
same,Population Mitochondria Different-Phenotype (%),[3],55%
same,Population Mitotic Cells (%),[3],80%
same,Population Normal (%),[3],50%
same,Population Pyknosed Nuclei (%),[3],25%
same,Population Tubulin-Different-Phenotype (%),[3],75%
same,Total Cell Count,[3],167
same,Population Apoptotic (%),[4],18%
same,Population Fragmented Nuclei (%),[4],20%
same,Population Healthy Nuclei (%),[4],62%
same,Population Hoechst High Intensity Objects (%),[4],54%
same,Population Membrane Permeable-Phenotype (%),[4],13%
same,Population Mitochondria Different-Phenotype (%),[4],63%
same,Population Mitotic Cells (%),[4],81%
same,Population Normal (%),[4],45%
same,Population Pyknosed Nuclei (%),[4],17%
same,Population Tubulin-Different-Phenotype (%),[4],70%
same,Total Cell Count,[4],91
same,Population Apoptotic (%),[5],75%
same,Population Fragmented Nuclei (%),[5],12%
same,Population Healthy Nuclei (%),[5],79%
same,Population Hoechst High Intensity Objects (%),[5],5%
same,Population Membrane Permeable-Phenotype (%),[5],4%
same,Population Mitochondria Different-Phenotype (%),[5],8%
same,Population Mitotic Cells (%),[5],25%
same,Population Normal (%),[5],94%
same,Population Pyknosed Nuclei (%),[5],8%
same,Population Tubulin-Different-Phenotype (%),[5],6%
same,Total Cell Count,[5],133
same,Population Apoptotic (%),[6],54%
same,Population Fragmented Nuclei (%),[6],5%
same,Population Healthy Nuclei (%),[6],84%
same,Population Hoechst High Intensity Objects (%),[6],4%
same,Population Membrane Permeable-Phenotype (%),[6],2%
same,Population Mitochondria Different-Phenotype (%),[6],10%
same,Population Mitotic Cells (%),[6],45%
same,Population Normal (%),[6],95%
same,Population Pyknosed Nuclei (%),[6],9%
same,Population Tubulin-Different-Phenotype (%),[6],36%
same,Total Cell Count,[6],81
same,Population Apoptotic (%),[7],34%
same,Population Fragmented Nuclei (%),[7],17%
same,Population Healthy Nuclei (%),[7],56%
same,Population Hoechst High Intensity Objects (%),[7],44%
same,Population Membrane Permeable-Phenotype (%),[7],15%
same,Population Mitochondria Different-Phenotype (%),[7],45%
same,Population Mitotic Cells (%),[7],65%
same,Population Normal (%),[7],55%
same,Population Pyknosed Nuclei (%),[7],25%
same,Population Tubulin-Different-Phenotype (%),[7],55%
same,Total Cell Count,[7],196
same,Population Apoptotic (%),[8],44%
same,Population Fragmented Nuclei (%),[8],28%
same,Population Healthy Nuclei (%),[8],53%
same,Population Hoechst High Intensity Objects (%),[8],54%
same,Population Membrane Permeable-Phenotype (%),[8],12%
same,Population Mitochondria Different-Phenotype (%),[8],49%
same,Population Mitotic Cells (%),[8],55%
same,Population Normal (%),[8],45%
same,Population Pyknosed Nuclei (%),[8],17%
same,Population Tubulin-Different-Phenotype (%),[8],45%
same,Total Cell Count,[8],125
same,Population Apoptotic (%),[9],55%
same,Population Fragmented Nuclei (%),[9],8%
same,Population Healthy Nuclei (%),[9],85%
same,Population Hoechst High Intensity Objects (%),[9],0%
same,Population Membrane Permeable-Phenotype (%),[9],3%
same,Population Mitochondria Different-Phenotype (%),[9],7%
same,Population Mitotic Cells (%),[9],44%
same,Population Normal (%),[9],99%
same,Population Pyknosed Nuclei (%),[9],6%
same,Population Tubulin-Different-Phenotype (%),[9],10%
same,Total Cell Count,[9],179
same,Population Apoptotic (%),[10],30%
same,Population Fragmented Nuclei (%),[10],4%
same,Population Healthy Nuclei (%),[10],90%
same,Population Hoechst High Intensity Objects (%),[10],1%
same,Population Membrane Permeable-Phenotype (%),[10],1%
same,Population Mitochondria Different-Phenotype (%),[10],15%
same,Population Mitotic Cells (%),[10],70%
same,Population Normal (%),[10],98%
same,Population Pyknosed Nuclei (%),[10],5%
same,Population Tubulin-Different-Phenotype (%),[10],43%
same,Total Cell Count,[10],104
same,Population Apoptotic (%),[11],39%
same,Population Fragmented Nuclei (%),[11],26%
same,Population Healthy Nuclei (%),[11],47%
same,Population Hoechst High Intensity Objects (%),[11],44%
same,Population Membrane Permeable-Phenotype (%),[11],23%
same,Population Mitochondria Different-Phenotype (%),[11],18%
same,Population Mitotic Cells (%),[11],60%
same,Population Normal (%),[11],55%
same,Population Pyknosed Nuclei (%),[11],25%
same,Population Tubulin-Different-Phenotype (%),[11],36%
same,Total Cell Count,[11],279
same,Population Apoptotic (%),[12],63%
same,Population Fragmented Nuclei (%),[12],34%
same,Population Healthy Nuclei (%),[12],49%
same,Population Hoechst High Intensity Objects (%),[12],48%
same,Population Membrane Permeable-Phenotype (%),[12],27%
same,Population Mitochondria Different-Phenotype (%),[12],27%
same,Population Mitotic Cells (%),[12],36%
same,Population Normal (%),[12],51%
same,Population Pyknosed Nuclei (%),[12],16%
same,Population Tubulin-Different-Phenotype (%),[12],31%
same,Total Cell Count,[12],172
